Test results as given in ChEMBL document CHEMBL1944513, “Synthesis of novel 2-mercapto benzothiazole and 1,2,3-triazole based bis-heterocycles: their anti-inflammatory and anti-nociceptive activities” (Eur J Med Chem, 2012).
Calls of active or inactive are those of the source. No cut-off for these calls is given here.

Legend:
[1] = test system: Rattus norvegicus; assay: Antiinflammatory activity in Albino Wistar rat assessed as inhibition of carrageenan-induced paw edema at equimolar dosage of Ibuprofen 10 mg/kg, po administered 1 hr before carrageenan challenge measured after 3 hrs by plethysmometer; type: functional
How it was run: (§1)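 Rats fasted 14 h with water only. Compounds given orally at dose equimolar to ibuprofen (10 mg/kg p.o.) 1 h before subplantar injection of 0.1 ml freshly prepared 1% carrageenan in saline into right hind paw. Control received 0.1 ml 0.9% saline orally. Change in paw volume (ml) at 3 and 5 h; % inhibition; one-way ANOVA with Dunnett's test.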

[2] = test system: Rattus norvegicus; assay: Antiinflammatory activity in Albino Wistar rat assessed as inhibition of carrageenan-induced paw edema at equimolar dosage of Ibuprofen 10 mg/kg, po administered 1 hr before carrageenan challenge measured after 5 hrs by plethysmometer; type: functional; how it was run: as §1
[3] = Selectivity ratio of IC50 for human recombinant COX2 to IC50 for ram seminal vesicle COX1; type: tissue-based
How it was run: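 COX-1 and COX-2 purified chromatographically. Peroxidase read-out from TMPD oxidation during PGG2 to PGH2 reduction. Mix: 100 mM Tris-HCl pH 8.0, hematin, 3 mM EDTA, […], test compound; 1 min preincubation at 25 °C; started with arachidonic acid plus TMPD. Rate from absorbance rise at 603 nm over first 25 s. Ratio is IC50 COX-2/IC50 COX-1.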

[4] = test system: Mus musculus; assay: Analgesic activity in mouse assessed as inhibition of acetic acid-induced writhing at 10 mg/kg, po administered 30 mins before to acetic acid challenge measured for 20 mins relative to control; type: functional, organism-based; set-up: dose 10 mg/kg
How it was run: (§2)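 Writhing induced in mice by intraperitoneal 0.6% (v/v) acetic acid (80 mg/kg). Compounds given orally at dose equimolar to ibuprofen 10 mg/kg, 30 min before stimulus; ibuprofen 10 mg/kg orally as reference. Six animals per group.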

[5] = test system: Rattus norvegicus; assay: Antiinflammatory activity in Albino Wistar rat assessed as inhibition of carrageenan-induced paw edema at 10 mg/kg, po administered 1 hr before carrageenan challenge measured after 3 hrs by plethysmometer; type: functional; how it was run: as §1
[6] = test system: Rattus norvegicus; assay: Antiinflammatory activity in Albino Wistar rat assessed as inhibition of carrageenan-induced paw edema at 10 mg/kg, po administered 1 hr before carrageenan challenge measured after 5 hrs by plethysmometer; type: functional; how it was run: as §1
[7] = test system: Rattus norvegicus; assay: Ulcerogenicity in Albino Wistar rat assessed as gastric ulceration at 30 mg/kg, po relative to untreated control; type: toxicity, organism-based, Stomach; set-up: dose 30 mg/kg, route oral; settings: in vivo
How it was run: (§3)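 Oral dosing at three times the anti-inflammatory dose: ibuprofen 30 mg/kg or equimolar test compound. Three animals per group, sacrificed afterwards. Stomach wall sections stained with haematoxylin-eosin and examined at 10x and 40x for mucosal, submucosal and epithelial damage.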

[8] = test system: Mus musculus; assay: Ulcerogenicity in mouse assessed as gastric ulceration at 30 mg/kg, po relative to untreated control; type: toxicity, organism-based, Stomach; set-up: dose 30 mg/kg, route oral; settings: in vivo
[9] = test system: Rattus norvegicus; assay: Antiinflammatory activity in Albino Wistar rat assessed as inhibition of carrageenan-induced paw edema at equimolar dosage of Ibuprofen 10 mg/kg, po administered 1 hr before carrageenan challenge by plethysmometer; type: functional, organism-based; set-up: dose 10 mg/kg; settings: TDE = time-dependent effect, at 10 mg/kg; how it was run: as §1
[10] = test system: Mus musculus; assay: Analgesic activity in mouse assessed as inhibition of acetic acid-induced writhing at equimolar dosage of Ibuprofen 10 mg/kg, po administered 30 mins before to acetic acid challenge measured for 20 mins relative to control; type: functional, organism-based; set-up: dose 10 mg/kg; settings: at 10 mg/kg; how it was run: as §2
[11] = test system: Rattus norvegicus; assay: Ulcerogenicity in Albino Wistar rat assessed as gastric ulceration at equimolar dosage of Ibuprofen 30 mg/kg, po relative to control; type: toxicity, organism-based, Stomach; set-up: dose 30 mg/kg, route oral; settings: in vivo; how it was run: as §3
[12] = test system: Mus musculus; assay: Ulcerogenicity in mouse assessed as gastric ulceration at equimolar dosage of Ibuprofen 30 mg/kg, po relative to control; type: toxicity, organism-based, Stomach; set-up: dose 30 mg/kg, route oral; settings: in vivo

| Compound | inhibition in vivo [1] [%] | inhibition in vivo [2] [%] | other results |
| --- | --- | --- | --- |
| c1ccc(-n2cc(CSc3nc4ccccc4s3)nn2)cc1 | 46.7 | 32.1 | – |
| O=[N+]([O-])c1cccc(-n2cc(CSc3nc4ccccc4s3)nn2)c1 | 11.7 | 21.5 | Ratio IC50 [3]: 5.21 |
| c1cncc(-n2cc(CSc3nc4ccccc4s3)nn2)c1 | 64 | 56 | – |
| CC(C)Cc1ccc(C(C)C(=O)O)cc1 (stereo unspecified) [IBUPROFEN] | – | – | inhibition [4]: Active; inhibition in vivo at 10 mg/kg [5]: 69.5%; inhibition in vivo at 10 mg/kg [6]: 71.7%; Activity [7]: Toxic; Activity [8]: Toxic |
| Cc1ccccc1-n1cc(CSc2nc3ccccc3s2)nn1 | 47.3 | 43.4 | – |
| O=[N+]([O-])c1ccc(-n2cc(CSc3nc4ccccc4s3)nn2)cc1 | 75 | 65.5 | inhibition [9]: tde; inhibition [10]: Active; Activity [11]: Non-toxic; Activity [12]: Non-toxic |
| CCOc1ccc(-n2cc(CSc3nc4ccccc4s3)nn2)cc1 | 38.3 | 34 | – |
| CC1(C)O[C@H]2OC(Cn3cc(CSc4nc5ccccc5s4)nn3)[C@@H]3OC(C)(C)O[C@@H]3[C@@H]2O1 (stereo partly specified) | 59.7 | 56.6 | Ratio IC50 [3]: 1.53 |
| Clc1ccccc1-n1cc(CSc2nc3ccccc3s2)nn1 | 83.3 | 78.1 | inhibition [9]: tde; inhibition [10]: Active; Activity [11]: Non-toxic; Activity [12]: Non-toxic |
| Clc1cccc(-n2cc(CSc3nc4ccccc4s3)nn2)c1 | 35 | 39.6 | – |
| Brc1ccc(-n2cc(CSc3nc4ccccc4s3)nn2)cc1 | 75 | 59.2 | inhibition [9]: tde; inhibition [10]: Active; Activity [11]: Non-toxic; Activity [12]: Non-toxic |
| Cc1ccc(-c2cc(C(F)(F)F)nn2-c2ccc(S(N)(=O)=O)cc2)cc1 | – | – | Ratio IC50 [3]: 0.0028 |
| O[C@@H]1[C@H](O)[C@@H](O)OC(Cn2cc(CSc3nc4ccccc4s3)nn2)[C@@H]1O (stereo partly specified) | 63.3 | 60.4 | – |
| OCC(O)Cn1cc(CSc2nc3ccccc3s2)nn1 (stereo unspecified) | 56.7 | 52.8 | – |
| Fc1ccc(-n2cc(CSc3nc4ccccc4s3)nn2)cc1 | 77.8 | 81.1 | Ratio IC50 [3]: 0.441; inhibition [9]: tde; inhibition [10]: Active; Activity [11]: Non-toxic; Activity [12]: Non-toxic |
| Clc1ccc(-n2cc(CSc3nc4ccccc4s3)nn2)cc1 | 50 | 43.4 | Ratio IC50 [3]: 14.9 |
| CC1(C)OCC(Cn2cc(CSc3nc4ccccc4s3)nn2)O1 (stereo unspecified) | 53.3 | 49 | – |
